Assay results taken from the RNAGym collection of RNA variant scans (doi:10.1126/science.aae0568).
Variants at the floor of the assay were thinned out.

B1: tRNA (parent)
chain: GUUCCGUUGGCGUAAUGGUAACGCGUCUCCCUCCUAAGGAGAAGACUGCGGGUUCGAGUCCCGUACGGAACG

Variants of: B1
Experiment: yeast fitness relative to wild type (ratio to wild type); higher = fitter; tRNA-Arg(CCU), competitive growth, 37 C, YPD
In short: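 Amplicons of the tRNA-Arg(CCU) gene were sequenced, 100-nucleotide paired-end, from the start population and from each end population of a pooled yeast competition. The competition, in six parallel replicates, lasted 24 hours in YPD at 37°C. Fitness relative to wild type was calculated from changes in genotype frequencies. Genotypes had to have ≥ 100 starting reads, and estimates < 0.5 were set to 0.5.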

Row | Variant | yeast fitness
1 | C30G C60G | 0.521
2 | C30G C60A | 0.739
3 | C30G C46G G52C G68C | ≤ 0.5
4 | C30G A45G | 0.698
5 | C30G G51C A65G | ≤ 0.5
6 | C29U C33G A69U | ≤ 0.5
7 | C29U U54A | 0.627
8 | C30G A65G | 0.639
9 | C30G U47A G68A | ≤ 0.5
10 | C29U C34A G51A | 0.664
11 | C30A U53C A70C | 0.506
12 | C30G C31U G56A C62U A69G | ≤ 0.5
13 | C30A U35C A37U | 0.547
14 | C30A G44C U59A | ≤ 0.5
15 | C30G G44A G48A G58A | ≤ 0.5
16 | C30A G67U | 0.671
17 | C30A G67C | 0.841
18 | C30A U54A A57C | 0.548
19 | C30A G48A U64A C66G | 0.611
20 | C29U G38C G39A A65G C66A G67A | ≤ 0.5
21 | C30G C46A U47G C49A G52A G58C C61U U64G A65G | ≤ 0.5
22 | C30G C33G G48C C60A | 0.586
23 | C29U U32C U35G A70U | ≤ 0.5
24 | C30U | 1.01

Row | Variant | yeast fitness
25 | C30A | 0.998
26 | C30G | 0.68
27 | C29U G41A A42C G50C A70G | ≤ 0.5
28 | C30G C62G | 0.551
29 | C30G C62A | 0.61
30 | C29U G67U A69U | ≤ 0.5
31 | C30G U35C C62U | 0.551
32 | C30G A57U C60G | ≤ 0.5
33 | C30U A40C C49G | ≤ 0.5
34 | C30G A57G G63A | ≤ 0.5
35 | C30G C49A U53C | 0.563
36 | C29U G68U | 0.803
37 | C29U G68A | 0.937
38 | C30A G44A A45C A70U | ≤ 0.5
39 | C29U G58A A69U | 0.754
40 | C30G A43C C62U | 0.533
41 | C29U G38C A45U U59C | 0.592
42 | C30G C49G | 0.635
43 | C29U G41C G56A C60G C62G | ≤ 0.5
44 | C29U C61U G63C | ≤ 0.5
45 | C29U G51A | 0.883
46 | C30G C31G U32A C66U | 0.527
47 | C30G A42U A45G C61U G67A | ≤ 0.5
48 | C29U G63A A70U | 0.6

Row | Variant | yeast fitness
49 | C30A A45G U53A | 1.1
50 | C30G A57U | 0.609
51 | C30G A57G | 0.616
52 | C29U U32A A69U | 0.6
53 | C30G G67A | 0.619
54 | C30G G67U | 0.589
55 | C30G C55G U59A U64G | ≤ 0.5
56 | C30U A36C A37G U47C | ≤ 0.5
57 | C30A C31U C60G | 0.565
58 | C29U C33G G44C U64C | ≤ 0.5
59 | C29U G48A G56C C61U | ≤ 0.5
60 | C30A A36G A65G | 0.648
61 | C30G C31U C61G | 0.557
62 | C30G A37C C46G G56A | ≤ 0.5
63 | C29U U53A C61U | 0.685
64 | C30U A45U C49G | 0.713
65 | C30A A42G U54A A57C | ≤ 0.5
66 | C29U G63C | 0.728
67 | C30G C31G G38C C46G | 0.768
68 | C29U U32C G51C | ≤ 0.5
69 | C30A A37C G41A A43U G44C A70G | ≤ 0.5
70 | C30U A37G A42G C60G | 0.516
71 | C30G C34G G63C | ≤ 0.5
72 | C30U A57G C66U | 0.53

Row | Variant | yeast fitness
73 | C30A C33A | 0.652
74 | C30U A43U U54A | 0.541
75 | C30A A40C C46U C60U C66U | ≤ 0.5
76 | C30G G58C G63C | ≤ 0.5
77 | C29U C49G C60A | ≤ 0.5
78 | C29U U53C C55G C62A | ≤ 0.5
79 | C29U C46G G51A | 0.543
80 | C30G A57U C60G A65U | 0.531
81 | C29U C33U A40G U47A | ≤ 0.5
82 | C29U G38C C55U G67C | ≤ 0.5
83 | C30U A45C G48A G58A G67U | ≤ 0.5
84 | C30G A43U G48C U64G | ≤ 0.5
85 | C30A G52A | 0.813
86 | C30G A37C A45G | 0.633
87 | C30U A45U A57C | 0.566
88 | C30A U53G C60G C62A A70U | 0.515
89 | C29U U32C | 0.981
90 | C30A C49A C66U | ≤ 0.5
91 | C30G G39C U59C G63C | 0.558
92 | C30A G44A | 0.88
93 | C30A C34G | 0.682
94 | C30G C31G A43G G56C | ≤ 0.5
95 | C30G C55U | 0.622
96 | C30G A42G A45G | ≤ 0.5

Row | Variant | yeast fitness
97 | C30A C34U G63C | 0.698
98 | C30G A42U A45G | ≤ 0.5
99 | C29U C33U A42C | 0.774
100 | C30G A43C C60G C66U | ≤ 0.5
101 | C30G C46G | 0.693
102 | C30G U35A C61U C66G A69U | 0.633
103 | C30U A70C | 0.869
104 | C30U A70U | 0.962
105 | C30U A70G | 0.941
106 | C30A U47C | 0.775
107 | C30G U35A C62U | ≤ 0.5
108 | C30U A65U C66G | ≤ 0.5
109 | C30G A37G A65G | ≤ 0.5
110 | C30U A45C G58A G67U | ≤ 0.5
111 | C30U A43C U47G U54G | 0.85
112 | C30G C33U C49U G56A | ≤ 0.5
113 | C30A A65C | 0.814
114 | C30A A65U | 0.802
115 | C30A A65G | 1.02
116 | C30A C62G | 0.662
117 | C30G A40G C49U | ≤ 0.5
118 | C30A C31U A36G | 0.587
119 | C30A A37U A40U C49U | ≤ 0.5
120 | C30G A37C C46G | ≤ 0.5

Row | Variant | yeast fitness
121 | C29U C49A G67C | ≤ 0.5
122 | C29U U47C G67U A69U | ≤ 0.5
123 | C30G A43U G48C C55A | 0.557
124 | C30G G48C | 0.624
125 | C30G G48A | 0.633
126 | C30U C31G A37U G48C | ≤ 0.5
127 | C30G C33G A70U | 0.532
128 | C30G C34U U47A C49A | 0.691
129 | C29U G44C | 0.825
130 | C30G U47G A65G | ≤ 0.5
131 | C30A G56U A65G | ≤ 0.5
132 | C29U C34A | 0.761
133 | C30G C33G C34U A42U C55A | ≤ 0.5
134 | C30A G38C C61A | 0.51
135 | C30A G44A A45U C62U | ≤ 0.5
136 | C30U A45C G52C | 0.568
137 | C30U A36U A70C | ≤ 0.5
138 | C30G C61U A70G | 0.603
139 | C30G C33U | 0.555
140 | C30A A37C | 0.772
141 | C29U G38C A45G G51C | ≤ 0.5
142 | C30A G41C | 0.796
143 | C30G U64A | 0.784
144 | C30G A69C | 0.687

Row | Variant | yeast fitness
145 | C30G A69G | ≤ 0.5
146 | C29U G58C A65G | 0.61
147 | C30G A42U G51C | ≤ 0.5
148 | C30A A37G A57G | ≤ 0.5
149 | C30A A36U A42G C60U A69C | ≤ 0.5
150 | C29U C46G G56A C60A C62G C66A | 0.543
151 | C29U U35C C62U A70U | ≤ 0.5
152 | C30A G52A A65U | ≤ 0.5
153 | C30U A43U | 1.03
154 | C30U A43C | 1.04
155 | C30G C33U C49U | 0.556
156 | C29U U32G A43U G44C U53C | ≤ 0.5
157 | C30G C46A A70G | 0.591
158 | C30G A42C | 0.631
159 | C30G A42G | 0.626
160 | C29U C55G G68C | ≤ 0.5
161 | C30A C61U A65U | ≤ 0.5
162 | C30G G39C C55A | ≤ 0.5
163 | C30A C49A C60U | ≤ 0.5
164 | C30G A40U C46U | 0.558
165 | C30G C31G G38C C46G A69C | 0.572
166 | C30A C49U G67U | 0.608
167 | C30A A37U G44C U53A | ≤ 0.5
